How the values were obtained:
Assay type in all cases: in vivo, human
[1] = Plasma insulin lispro pharmacokinetics after a single subcutaneous dose; conditions: for median tmax: healthy Japanese men, single s.c. 0.3 U/kg, plasma, n = 36
Method in brief: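 Venous blood drawn into K-EDTA tubes predose, then every 15–60 min over the 10 h clamp. Samples centrifuged within 20 min; plasma held at –60 to –80°C. Analysis by LC-MS/MS specific for lispro over endogenous insulin: protein precipitation plus solid-phase extraction, bovine insulin internal standard, C18 gradient at 40°C. Calibration was 1/x2-weighted linear over 100–8000 pg/mL. Noncompartmental parameters; log-values by mixed model, ratios back-transformed.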

[2] = system: healthy Japanese male subjects; assay: Safety and tolerability of single doses; conditions: single s.c. 0.3 U/kg, healthy Japanese men; all TEAEs mild or moderate
[3] = system: healthy Japanese male subjects; assay: 10-hour euglycemic clamp; conditions: ratio of geometric means, linear mixed effects model, n = 36, 95%CI
Method in brief: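 Randomized double-blind 2-period crossover, single s.c. 0.3 U/kg per period, 7–18 day washout. After ≥10 h overnight fast, baseline BG was the mean of readings at –30, –20, –10 and –1 min (clamp skipped if <70 mg/dL). BG measured every 1 min; 10% glucose infusion auto-adjusted to hold BG 5 mg/dL below baseline for 10 h. Body-weight-standardized GIR smoothed (LOESS, tension 0.06). Log-parameters analysed by mixed model (period, sequence, treatment fixed; subject random), back-transformed.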

[4] = ratio of geometric means, linear mixed effects model, n = 36, 90%CI

Substance | median tmax [1] [h] | Tolerability of single doses [2] | AUCinf, Mean Ratio SAR‐Lis/Ly‐Lis‐Jp, point estimate (90%CI) [1, 4] | AUClast, Mean Ratio SAR‐Lis/Ly‐Lis‐Jp, point estimate (90%CI) [1, 4] | Cmax, Mean Ratio SAR‐Lis/Ly‐Lis‐Jp, point estimate (90%CI) [1, 4] | t1/2z, Mean Ratio SAR‐Lis/Ly‐Lis‐Jp, point estimate (90%CI) [1, 4] | GIRmax, Mean Ratio SAR‐Lis/Ly‐Lis‐Jp, point estimate (95%CI) [3] | GIR‐AUC0‐10h, Mean Ratio SAR‐Lis/Ly‐Lis‐Jp, point estimate (95%CI) [3]
insulin lispro [Ly‐Lis‐Jp, reference compound] | 1 | well tolerated | – | – | – | – | – | –
insulin lispro [SAR‐Lis] | 1 | well tolerated | 1.00 (0.97‐1.02) | 1.00 (0.97‐1.02) | 0.99 (0.93‐1.05) | 1.03 (0.96‐1.11) | 1.07 (1.00‐1.15) | 1.07 (0.99‐1.15)
